According to ChEMBL document CHEMBL1255449, “Antiviral properties, metabolism, and pharmacokinetics of a novel azolo-1,2,4-triazine-derived inhibitor of influenza A and B virus replication” (Antimicrob Agents Chemother, 2010):
The source made the active and inactive calls. No cut-off for these calls is given here.

Tests used:
Oryctolagus cuniculus [1] = assay: Volume of distribution at steady state in rabbit at 105 mg/kg, ig up to 24 hrs by HPLC analysis; type: ADME, organism-based; set-up: dose 105 mg/kg, route intragastric; conditions: in vivo, po
Procedure, shortened: (§1)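 Rabbits (n = 4), anesthetised with ether-Fluorothane 10:1, given a single 105 mg/kg dose in water (12 ml) by gastric tube. Ear-vein blood was heparinised at set times up to 24 h, mixed with methanol, centrifuged, dried, redissolved in water and assayed by C18 HPLC. Parameters came from an extravascular noncompartmental model. F = (AUCi.g./dose)/(AUCi.v./dose); CL = dose/AUC; Vss = CL × MRT.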

[2] = Total clearance in rabbit at 105 mg/kg, ig up to 24 hrs by HPLC analysis; type: ADME, organism-based, Oryctolagus cuniculus; set-up: dose 105 mg/kg, route intragastric; conditions: in vivo, po; procedure, shortened: as §1
[3] = Tmax in rabbit at 105 mg/kg, ig by HPLC analysis; type: ADME, organism-based, Oryctolagus cuniculus; set-up: dose 105 mg/kg, route intragastric; conditions: in vivo, po; procedure, shortened: as §1
[4] = Total AUC in rabbit at 105 mg/kg, ig up to 24 hrs by HPLC analysis; type: ADME, organism-based, Oryctolagus cuniculus; set-up: time AUCmax, dose 105 mg/kg, route intragastric; conditions: in vivo, po; procedure, shortened: as §1
[5] = Apparent elimination half life in rabbit at 105 mg/kg, ig by HPLC analysis; type: ADME, organism-based, Oryctolagus cuniculus; set-up: dose 105 mg/kg, route intragastric; conditions: in vivo, po, read-out: beta t1/2 (converted); procedure, shortened: as §1
[6] = Mean residence time in rabbit at 105 mg/kg, ig by HPLC analysis; type: ADME, organism-based, Oryctolagus cuniculus; set-up: dose 105 mg/kg, route intragastric; conditions: in vivo, po; procedure, shortened: as §1
[7] = Cmax in rabbit at 105 mg/kg, ig up to 24 hrs by HPLC analysis; type: ADME, organism-based, Oryctolagus cuniculus; set-up: dose 105 mg/kg, route intragastric; conditions: in vivo, po; procedure, shortened: as §1
Influenza A virus [8] = assay: Antiviral activity against Influenza A virus H3N2 (A/Victoria/35/72) infected in MDCK cells assessed as log reduction in viral titer at 502 uM after 48 hrs […]; type: functional
Procedure, shortened: (§2)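 MDCK monolayers in MEM with 10% FBS at 37°C under 5% CO2 were infected with allantoic-fluid virus diluted 10−1 to 10−7. Aqueous test compound was added after 1 h adsorption. Virus yield was read at 48 h by haemagglutination with 0.5% chicken erythrocytes, and titres also by plaque assay. Each concentration was run in duplicate.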

Influenza B virus [9] = assay: Antiviral activity against Influenza B virus (B/Lee/1940) infected in […] assessed as survival rate at 100 mg/kg, ig administered 1 and 24 hrs before infection and 24 to 72 hrs post infection; type: functional; conditions: route intragastric
Influenza A virus [10] = assay: Antiviral activity against Influenza A virus (A/Hong Kong/1073/99(H9N2)) infected in MDCK cells assessed as log reduction in viral titer at 502 uM after 48 hrs […]; type: functional
Influenza B virus [11] = assay: Antiviral activity against Influenza B virus (B/Lee/1940) infected in […] assessed as survival rate at 50 mg/kg, ig administered 1 and 24 hrs before infection and 24 to 72 hrs post infection; type: functional; conditions: route intragastric
Influenza A virus [12] = assay: Antiviral activity against Influenza A virus/H7N3 (A/Mallard/NT/12/02) infected in MDCK cells assessed as log reduction in viral titer at 502 uM after 48 hrs by MTT assay; type: functional
Influenza A virus [13] = assay: Antiviral activity against Influenza A virus (A/Vietnam/1194/2004 (H5N1)) infected in MDCK cells assessed as log reduction in viral titer at 502 uM after 48 hrs […]; type: functional
Oryctolagus cuniculus [14] = assay: Volume of distribution at steady state in rabbit at 4.3 mg/kg, iv up to 24 hrs by HPLC analysis; type: ADME, organism-based; set-up: dose 4.3 mg/kg, route intravenous; conditions: in vivo
Procedure, shortened: (§3)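 Rabbits (n = 4) received 4.3 mg/kg in physiological solution into the marginal ear vein over 1 min. Ear-vein blood was heparinised at set times up to 24 h, methanol-extracted and assayed by C18 HPLC with a heptafluorobutyric acid/ethanol gradient. A noncompartmental i.v. infusion model gave AUCtot, T1/2 and MRT; Vss = CL × MRT.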

H3N2 subtype [15] = assay: Antiviral activity against Influenza A virus (A/Aichi/2/1968(H3N2)) infected in […] assessed as survival rate at 100 mg/kg, ig administered 1 and 24 hrs before infection and 24 to 72 hrs post infection; type: functional; conditions: route intragastric
Oryctolagus cuniculus [16] = assay: Total AUC in rabbit at 4.3 mg/kg, iv up to 24 hrs by HPLC analysis; type: ADME, organism-based; set-up: time AUCmax, dose 4.3 mg/kg, route intravenous; conditions: in vivo; procedure, shortened: as §3
H3N2 subtype [17] = assay: Antiviral activity against Influenza A virus (A/Aichi/2/1968(H3N2)) infected in […] assessed as survival rate at 50 mg/kg, ig administered 1 and 24 hrs before infection and 24 to 72 hrs post infection; type: functional; conditions: route intragastric
Influenza A virus [18] = assay: Antiviral activity against Influenza A virus (A/duck/Potsdam/1402-6/1986 (H5N2)) infected in MDCK cells assessed as log reduction in viral titer at 502 uM after 48 hrs […]; type: functional
[19] = Cytotoxicity against MDCK cells after 48 hrs by MTT assay; type: cell-based, Canis lupus familiaris; conditions: dog
Procedure, shortened: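 Cytotoxicity was measured on uninfected MDCK monolayers grown in MEM with 10% FBS and penicillin/streptomycin at 37°C under 5% CO2. Viability was read by MTT and expressed as CC50.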

Influenza A virus [20] = assay: Antiviral activity against Influenza A virus H3N2 (A/Victoria/35/72) infected in HEK293T cells assessed as log reduction in viral titer at 1000 ug/ml; type: functional, HEK-293T
Influenza A virus [21] = assay: Antiviral activity against Influenza A virus (A/duck/Potsdam/1402-6/1986 (H5N2)) infected in MDCK cells assessed as log reduction in viral titer at 385 uM after 48 hrs […]; type: functional
[22] = Toxicity against ip dosed rabbit; type: organism-based, Oryctolagus cuniculus; conditions: in vivo
Influenza A virus [23] = assay: Antiviral activity against Influenza A virus (A/Hong Kong/1073/99(H9N2)) infected in MDCK cells assessed as log reduction in viral titer at 960 uM after 48 hrs […]; type: functional
Influenza A virus [24] = assay: Antiviral activity against Influenza A virus (A/Vietnam/1194/2004 (H5N1)) infected in MDCK cells assessed as log reduction in viral titer at 385 uM after 48 hrs […]; type: functional
H3N2 subtype [25] = assay: Antiviral activity against Influenza A virus (A/Aichi/2/1968(H3N2)) infected in […] at 100 to 150 mg/kg, ig administered 1 hr before infection; type: functional, organism-based
[26] = Toxicity against ig dosed rabbit; type: organism-based, Oryctolagus cuniculus; conditions: in vivo, po
Influenza B virus [27] = assay: Antiviral activity against Influenza B virus (B/Lee/1940) infected in […] assessed as survival rate at 150 mg/kg, ig administered 1 and 24 hrs before infection and 24 to 72 hrs post infection; type: functional; conditions: route intragastric
[28] = Bioavailability in rabbit at 105 mg/kg, ig up to 24 hrs by HPLC analysis; type: ADME, organism-based, Oryctolagus cuniculus; conditions: in vivo, po; procedure, shortened: as §1
Influenza B virus [29] = assay: Antiviral activity against Influenza B virus (B/Lee/1940) infected in rabbit at 100 to 150 mg/kg, ig administered after 48 hrs post infection; type: functional, organism-based
Influenza B virus [30] = assay: Antiviral activity against Influenza B virus (B/Lee/1940) infected in […] at 100 to 150 mg/kg, ig administered 1 hr before infection; type: functional, organism-based
Influenza A virus [31] = assay: Antiviral activity against Influenza A virus H3N2 (A/Victoria/35/72) infected in MDCK cells assessed as log reduction in viral titer at 385 uM after 48 hrs […]; type: functional; procedure, shortened: as §2
Influenza B virus [32] = assay: Antiviral activity against Influenza B virus (B/Lee/1940) infected in […] at 100 to 150 mg/kg, ig administered 24 hrs before infection; type: functional, organism-based
H3N2 subtype [33] = assay: Antiviral activity against Influenza A virus (A/Aichi/2/1968(H3N2)) infected in […] at 100 to 150 mg/kg, ig administered 24 hrs before infection; type: functional, organism-based
Influenza A virus [34] = assay: Antiviral activity against Influenza A virus H3N2 (A/Victoria/35/72) infected in MDCK cells assessed as log reduction in viral titer at 960 uM after 48 hrs […]; type: functional; procedure, shortened: as §2
Influenza A virus [35] = assay: Antiviral activity against Influenza A virus/H7N3 (A/Mallard/NT/12/02) infected in MDCK cells assessed as log reduction in viral titer at 960 uM after 48 hrs by MTT assay; type: functional
H3N2 subtype [36] = assay: Antiviral activity against Influenza A virus (A/Aichi/2/1968(H3N2)) infected in […] at 100 to 150 mg/kg, ig administered after 48 hrs post infection; type: functional, organism-based
Influenza A virus [37] = assay: Antiviral activity against Influenza A virus H7N3 (A/Mallard/NT/12/02) infected in MDCK cells assessed as log reduction in viral titer at 385 uM after 48 hrs […]; type: functional
Influenza A virus [38] = assay: Antiviral activity against Influenza A virus (A/Vietnam/1194/2004 (H5N1)) infected in MDCK cells assessed as log reduction in viral titer at 960 uM after 48 hrs […]; type: functional
Influenza B virus [39] = assay: Antiviral activity against Influenza B virus (B/Lee/1940) infected in […] at 100 to 150 mg/kg, ig administered after 24 hrs post infection; type: functional, organism-based
Influenza A virus [40] = assay: Antiviral activity against Influenza A virus (A/duck/Potsdam/1402-6/1986 (H5N2)) infected in MDCK cells assessed as log reduction in viral titer at 960 uM after 48 hrs by MTT assay; type: functional
Influenza A virus [41] = assay: Antiviral activity against Influenza A virus H3N2 (A/Victoria/35/72) infected in human HuH7 cells assessed as log reduction in viral titer at 1000 ug/ml; type: functional, Huh-7
H3N2 subtype [42] = assay: Antiviral activity against Influenza A virus (A/Aichi/2/1968(H3N2)) infected in […] at 100 to 150 mg/kg, ig administered after 24 hrs post infection; type: functional, organism-based
Influenza A virus [43] = assay: Antiviral activity against Influenza A virus (A/Hong Kong/1073/99(H9N2)) infected in MDCK cells assessed as log reduction in viral titer at 385 uM after 48 hrs […]; type: functional

Compound `CSc1nc2[nH]nc(N)c(=O)n2n1` has a Vdss (Oryctolagus cuniculus [1]) of 58.5 L/kg, a CL/F [2] of 740 mL/min/kg and a Tmax [3] of 3 h. The AUC at 24 h [4] was 690 ng·h/mL, the half-life [5] was 0.97 h and the MRT [6] was 4.14 h. For the same compound, the Cmax [7] was 140 ng/mL.

Compound `CC(N)C12CC3CC(CC(C3)C1)C2` (configuration not stated) [RIMANTADINE] has an FC (Influenza A virus [8]) of 5, an Activity (Influenza B virus [9]) of 20% and an FC (Influenza A virus [10]) of 0.75. The Activity (Influenza B virus [11]) was 15%, the FC (Influenza A virus [12]) was 3 and the FC (Influenza A virus [13]) was 1. The Vdss (Oryctolagus cuniculus [14]) was 1.2 L/kg, the Activity (H3N2 subtype [15]) was 85% and the AUC (Oryctolagus cuniculus [16]) was 1200 ng·h/mL. It also gave an Activity (H3N2 subtype [17]) of 80% and an FC (Influenza A virus [18]) of 2.

For `CSc1nc2[n-]nc([N+](=O)[O-])c(=O)n2n1.O.O.[Na+]` [TRIAZAVIRINE], the CC50 at 48 h [19] was greater than 8 mM, the Activity (Influenza B virus [9]) was 65% and the FC (Influenza A virus [20]) was less than 0.75. The FC (Influenza A virus [21]) was 0.5, the LD50 [22] was 1400 mg/kg and the FC (Influenza A virus [23]) was 0.5. The FC (Influenza A virus [24]) was 2, the Activity (H3N2 subtype [25]) was “Active” and the LD50 [26] was 2200 mg/kg. It also gave an Activity (Influenza B virus [27]) of 65%, a bioavailability [28] of 12.5% and an Activity (H3N2 subtype [15]) of 70%. For the same compound, the Activity (Influenza B virus [29]) was “Active”, the Activity (Influenza B virus [30]) was “Active” and the FC (Influenza A virus [31]) was 1. For the same compound, the Activity (Influenza B virus [32]) was “Active”, the Activity (H3N2 subtype [33]) was “Active” and the Vdss (Oryctolagus cuniculus [1]) was 83.5 L/kg. The FC (Influenza A virus [34]) was 1, the FC (Influenza A virus [35]) was 3.5 and the CL/F [2] was 617 mL/min/kg. For the same compound, the Activity (H3N2 subtype [36]) was “Active”, the Tmax [3] was 0.4 h and the AUC at 24 h [4] was 3100 ng·h/mL. The FC (Influenza A virus [37]) was 0.25, the FC (Influenza A virus [38]) was 2.25 and the half-life [5] was 1.1 h. The Activity (Influenza B virus [39]) was “Active”, the FC (Influenza A virus [40]) was 1.6 and the FC (Influenza A virus [41]) was less than 0.75. The MRT [6] was 2.3 h, the Activity (H3N2 subtype [42]) was “Active” and the Cmax [7] was 1100 ng/mL. For the same compound, the FC (Influenza A virus [43]) was 0.
